# In ChEMBL document CHEMBL1131206, “Synthesis, anticonvulsant activity, and structure-activity relationships of sodium channel blocking 3-aminopyrroles” (J Med Chem, 1998):
# Tests used:
# [1] = test system: Rattus norvegicus; experiment: Anticonvulsant activity was measured by maximal electroshock seizure test in rat by po administration; No effective response; assay type: functional, organism-based
# In short: (§1)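 Maximal electroshock test in male albino Sprague–Dawley rats (100 g) after oral dosing, run at the previously determined time of peak effect. At least eight rats per group received various doses until at least two points lay between 0% and 100% protection. ED50 with 95% confidence interval was calculated. Single-dose entries report percent protection at that dose.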
# [2] = test system: Mus musculus; experiment: Minimal motor impairment activity of the compound was measured by Rotarod test in mice by ip administration; No effective response; assay type: functional, organism-based
# In short: (§2)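 Rotorod neurotoxicity test in male albino CF No. 1 mice dosed ip, run at the time of peak effect. Impairment was defined as failure to keep equilibrium for 60 s in each of three trials on the rotating rod. With groups of at least eight mice across various doses, the median motor-impairing dose and its 95% confidence interval were calculated.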
# [3] = test system: Mus musculus; experiment: Anticonvulsant activity was measured by maximal electroshock seizure test in mice by ip administration; No effective response; assay type: functional, organism-based
# In short: (§3)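 Male albino CF No. 1 mice (18–25 g) were dosed ip and tested by maximal electroshock at the previously determined time of peak effect. Groups of at least eight mice received various doses until at least two points fell between 0% and 100% protection. ED50 and its 95% confidence interval were calculated. Single-dose entries give protection percentage at the indicated dose.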
# [4] = test system: Rattus norvegicus; experiment: Minimal motor impairment activity of the compound was measured by […] in rat by po administration; No effective response; assay type: functional, organism-based
# In short: (§4)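 Minimal motor impairment in male Sprague–Dawley rats (100 g) after oral dosing was judged at the time of peak effect. The criterion was overt ataxia, abnormal gait and stance, and/or loss of placing response and muscle tone. Groups had at least eight rats across various doses, and the median impairing dose with its 95% confidence interval was calculated.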
# [5] = test system: Rattus norvegicus; experiment: Anticonvulsant activity was measured by maximal electroshock seizure test in rat by po administration; assay type: functional; in short: as §1
# [6] = test system: Rattus norvegicus; experiment: Anticonvulsant activity in corneal kindled rats was determined when 40 mg/kg was administered orally; assay type: functional; conditions: route oral
# In short: (§5)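 Male Sprague–Dawley rats were kindled by daily corneal stimulation (8 mA, 60 Hz, 4 s) until they reached 10 consecutive stage 5 seizures (rearing and falling with clonus). The drug was then given orally, and seizure score was recorded as mean ± variation. Abolition of the generalized stage 4–5 seizure served as the endpoint.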
# [7] = test system: Mus musculus; experiment: Minimal motor impairment activity by Rotarod test in mice following i.p. administration.; assay type: functional; conditions: ip; in short: as §2
# [8] = test system: Mus musculus; experiment: Anticonvulsant activity was measured by maximal electroshock seizure test in mice by ip administration; assay type: functional; in short: as §3
# [9] = test system: Rattus norvegicus; experiment: Minimal motor impairment activity by Rotarod test in rat following p.o. administration.; assay type: functional; conditions: po; in short: as §4
# [10] = test system: Rattus norvegicus; experiment: Anticonvulsant activity in corneal kindled rats was determined when 20 mg/kg was administered orally; assay type: functional; conditions: route oral; in short: as §5
# [11] = test system: Rattus norvegicus; experiment: Anticonvulsant activity in corneal kindled rats was determined when 80 mg/kg was administered orally; assay type: functional; conditions: route oral; in short: as §5
# [12] = test system: Rattus norvegicus; experiment: Anticonvulsant activity in corneal kindled rats was determined when 10 mg/kg was administered orally; assay type: functional; conditions: route oral; in short: as §5
# [13] = Partition coefficient (logP); assay type: physicochemical; conditions: octanol/water
# [14] = test system: Mus musculus; experiment: Anticonvulsant activity (ED50) was measured by maximal electroshock seizure test in mice by ip administration; No effective response; assay type: functional, organism-based; in short: as §3
# [15] = test system: Rattus norvegicus; experiment: Anticonvulsant activity was measured by maximal electroshock seizure test in rat by po administration at 50 mg/kg; assay type: functional; in short: as §1
# [16] = test system: Rattus norvegicus; experiment: Anticonvulsant activity in corneal kindled rats was determined when 10 mg/kg was administered intraperitoneally; assay type: functional; conditions: route intraperitoneal
# In short: (§6)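 Male Sprague–Dawley rats (100 g) kindled by daily corneal stimulation at 8 mA/60 Hz for 4 s until 10 consecutive stage 5 seizures (rearing and falling with clonus). Drug was given ip in 0.5% methyl cellulose in water at 0.04 mL/10 g body weight. Read-out was seizure score; abolition of the generalized (stage 4–5) seizure was the endpoint.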
# [17] = test system: Rattus norvegicus; experiment: Anticonvulsant activity in corneal kindled rats was determined when 25 mg/kg was administered intraperitoneally; assay type: functional; conditions: route intraperitoneal; in short: as §6
# [18] = test system: Rattus norvegicus; experiment: Anticonvulsant activity in corneal kindled rats was determined when 50 mg/kg was administered intraperitoneally; assay type: functional; conditions: route intraperitoneal; in short: as §6
# [19] = test system: Rattus norvegicus; experiment: Anticonvulsant activity in corneal kindled rats was determined when 150 mg/kg was administered intraperitoneally; assay type: functional; conditions: route intraperitoneal; in short: as §6
# [20] = test system: Rattus norvegicus; experiment: Anticonvulsant activity in corneal kindled rats was determined when 100 mg/kg was administered intraperitoneally; assay type: functional; conditions: route intraperitoneal; in short: as §6
# [21] = test system: Rattus norvegicus; experiment: Anticonvulsant activity in corneal kindled rats was determined when 75 mg/kg was administered intraperitoneally; assay type: functional; conditions: route intraperitoneal; in short: as §6
# [22] = test system: Rattus norvegicus; experiment: Anticonvulsant activity (ED50) was measured by maximal electroshock seizure test in rat by po administration; No effective response; assay type: functional, organism-based; in short: as §1
# [23] = test system: Mus musculus; experiment: Minimal motor impairment activity was measured by Rotarod test in mice by ip administration; assay type: functional; in short: as §2
# [24] = test system: Mus musculus; experiment: Anticonvulsant activity was measured by maximal electroshock seizure test in mice by ip administration at 100 mg/kg; assay type: functional; conditions: route intraperitoneal; in short: as §3
# [25] = test system: Rattus norvegicus; experiment: Minimal motor impairment activity was measured by Rotarod test in rat by po administration; assay type: functional; in short: as §4
# [26] = test system: Rattus norvegicus; experiment: Anticonvulsant activity was measured by maximal electroshock seizure test in rat by po administration at 25 mg/kg; assay type: functional; in short: as §1
# [27] = test system: Mus musculus; experiment: Anticonvulsant activity was measured by maximal electroshock seizure test in mice by ip administration at 30 mg/kg; assay type: functional; conditions: route intraperitoneal; in short: as §3
smiles,measurement,setting,value
COC(=O)CCc1c(N2CCOCC2)c(-c2ccc(Cl)cc2)cn1C,ED50,[1],No effective response
same,ED50,[2],No effective response
same,ED50,[3],No effective response
same,ED50,[4],No effective response
NC(=O)N1c2ccccc2C=Cc2ccccc21 [CARBAMAZEPINE],ED50,[5],11.9 mg/kg
same,Seizure score,[6],3.8
same,ED50,[7],47.8 mg/kg
same,ED50,[8],9.9 mg/kg
same,ED50,[9],361 mg/kg
same,Seizure score,[10],4.5
same,Seizure score,[11],2
same,Seizure score,[12],4.8
CC(C)COC(=O)c1[nH]cc(-c2ccc(Cl)cc2)c1N1CCOCC1,ED50,[1],No effective response
same,ED50,[2],No effective response
same,ED50,[3],No effective response
same,ED50,[4],No effective response
COC(=O)c1c(N2CCOCC2)c(-c2ccc(Cl)cc2)cn1C(=O)N1CCOCC1,logP,[13],3.1
CN1CCN(C(=O)c2[nH]cc(-c3ccc(Cl)cc3)c2N2CCOCC2)CC1,ED50,[7],> 300 mg/kg
same,logP,[13],3.3
same,ED50,[9],> 50 mg/kg
same,ED50,[14],No effective response
same,Protection,[15],50%
O=C1NC(=O)C(c2ccccc2)(c2ccccc2)N1 [PHENYTOIN],Seizure score,[16],5
same,Seizure score,[17],4.7
same,Seizure score,[18],4.4
same,ED50,[7],42.8 mg/kg
same,ED50,[8],6.5 mg/kg
same,Seizure score,[19],3
same,Seizure score,[20],3
same,ED50,[9],> 500 mg/kg
same,Seizure score,[21],3.7
CCS(=O)(=O)n1cc(-c2ccc(Cl)cc2)c(N2CCOCC2)c1C(=O)OC,ED50,[2],No effective response
same,logP,[13],4.2
same,ED50,[14],No effective response
same,ED50,[22],No effective response
same,ED50,[4],No effective response
Clc1ccc(-c2c[nH]nc2N2CCOCC2)cc1,ED50,[7],300 mg/kg
same,ED50,[8],47 mg/kg
same,ED50,[9],> 50 mg/kg
same,Protection,[15],100%
COC(=O)c1[nH]cc(-c2cccc(Br)c2)c1N1CCOCC1,ED50,[23],> 300 mg/kg
same,Protection,[15],75%
same,Protection,[24],100%
same,ED50,[25],> 50 mg/kg
O=C(O)c1[nH]cc(-c2ccc(Cl)cc2)c1N1CCOCC1,ED50,[7],> 300 mg/kg
same,logP,[13],1.8
same,ED50,[9],> 25 mg/kg
same,Protection,[26],75%
COC(=O)c1[nH]cc(-c2ccc(Cl)cc2)c1N(C)CCN(C)C,ED50,[7],< 30 mg/kg
same,logP,[13],3.3
same,Protection,[27],100%
same,ED50,[9],> 50 mg/kg
same,Protection,[15],100%
O=C(c1[nH]cc(-c2ccc(Cl)cc2)c1N1CCOCC1)N1CCOCC1,logP,[13],3.1
CCOC(=O)c1[nH]cc(-c2ccc(Cl)cc2)c1N1CCOCC1,ED50,[5],7.9 mg/kg
same,ED50,[7],158 mg/kg
same,ED50,[8],49.9 mg/kg
same,logP,[13],3.9
same,ED50,[9],> 500 mg/kg
COCCNC(=O)c1[nH]cc(-c2ccc(Cl)cc2)c1N1CCOCC1,logP,[13],3.3
COC(=O)c1[nH]cc(-c2ccc(Cl)cc2)c1N1CCOCC1,ED50,[5],11.4 mg/kg
same,ED50,[7],56.4 mg/kg
same,ED50,[8],58.1 mg/kg
same,logP,[13],3.5
same,ED50,[9],> 500 mg/kg
COC(=O)c1[nH]cc(-c2ccc(Cl)cc2)c1N1CCN(c2ccccc2)CC1,ED50,[5],12.5 mg/kg
same,ED50,[7],> 500 mg/kg
same,ED50,[8],175 mg/kg
same,logP,[13],4.4
same,ED50,[9],> 500 mg/kg
